# Hits are enriched below; roughly 1.7% of the tested compounds scored in any of these assays.
# CFTR F508del cor: CFTR F508del correction in bronchial cells | CFBE cells, YFP halide quenching; stimulated with forskolin plus potentiator P3; % fluorescence drop versus neutral controls | activity (quench increase), % at 7.58 µM | 350,000 tested, 0.36% active | AID 720511;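 active = mean added fluorescence quench of at least 8% versus neutral control, with both replicates also reaching 8%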;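 also: cells transiently co-express mutant CFTR-F508del with the halide-sensitive YFP; corrector assay measuring rescue of mutant channel to the surface after 24 h compound exposure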
# Cneo AK release: Cryptococcus neoformans lysis via adenylate kinase release | C. neoformans lysis, adenylate kinase release luminescence, 4 h; normalised: neutral wells 0, clomiphene wells 100 | lysis activity, % at 15 µM | 360,000 tested, 0.2% active;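 active = mean lysis activity across replicates of at least 80%, whatever share of replicates individually reach that level; inactive = mean lysis activity below 80%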
#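 Signal: Adenylate kinase release luminescence | Assay system: Log-phase Cryptococcus neoformans yeast cells | Input: Cells at 5 × 10^6 per mL | Buffer or medium: Fresh YPD growth medium | Compound: Single dose | Schedule: Static 4 h at 37 °C with compound, 1 h detection | Controls: Clomiphene | Read-out: Luminescence rise reflecting yeast cell lysis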
# CaV13 FRET inh: Primary screen for inhibitors of IQ motif and Ca2+-dependent inactivation inhibitor domain binding in CACNA1D, Förster resonance energy transfer in living cells, … | HEK cells, CFP/YFP FRET ICDI-IQ, plate reader, 10 min; percent FRET-ratio fall versus neutral wells | inhibition, % at 12.3 µM | 340,000 tested, 0.098% active | AID 743397;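 active = mean replicate inhibition of at least 30% and at least 1% of replicates passing that level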;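 also: 0% = median of the neutral control wells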
# rRNA inh HTS: inhibitors of bacterial rRNA selective over humanized ribosomes; E. coli WT GFP vs humanized-ribosome RFP mutants, fluorescence, 24 h; active compounds read low; DMSO median 0, no signal -100; 350,000 tested, 1.6% active; GFP signal change (wild-type ribosome), % (no concentration beside the values); AID 720706;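 active = significant combined selectivity score with lowered wild-type GFP, culture density cut under 30%, mutant RFP and density less affected; inactive = any of these conditions unmet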
# * marks the source's active call; other numbers are inactive results; nt = not tested or not shown; + = active, no number; ! = a repeat was not active.
SMILES,CFTR F508del cor,Cneo AK release,CaV13 FRET inh,rRNA inh HTS
COC(=O)c1ccc(NC(=S)NN2CCCCC2c2cccnc2)cc1 (stereo not drawn),0,-3,-14,-27*
COc1ccc(C2C3=C(CC(C)(C)CC3=O)N(C)C3=C2C(=O)CC(C)(C)C3)cc1OC,-3,-2,-21,0
Cc1[nH]c2ccccc2c1/C=N/Nc1ccccc1[N+](=O)[O-],3,nt,-19,-20*
O=C(NCCN1CCOCC1)c1ccc2c(c1)N(Cc1cccc(F)c1)C(=O)c1ccccc1S2,-2,nt,-5,-14
CCN(c1cccc2ccccc12)S(=O)(=O)c1ccc(Cl)nc1,2,-3,-5,-22*
CNC[C@@H]1OCCCC[C@@H](C)Oc2ccc(N(C)C)cc2C(=O)N([C@H](C)CO)C[C@H]1C,-3,-1,nt,5
COc1ccc(OC)c(C(=O)COC(=O)c2ccc([N+](=O)[O-])o2)c1,4,-2,-2,-20*
O=C(Cc1c(Cl)cccc1Cl)Nc1cccc(S(=O)(=O)N2CCOCC2)c1,1,nt,-1,-23*
C[C@H](CO)N1C[C@H](C)[C@H](CN(C)C(=O)NC2CCCCC2)Oc2ncc(-c3cc4ccccc4o3)cc2C1=O,8.7*,-3,nt,-1
O=S(=O)(Nc1nccs1)c1ccc(NCc2cc(Br)cc(Br)c2O)cc1,2,-3,-5,-47*
O=[N+]([O-])c1ccccc1C(=Nc1ccccc1)c1c(O)cc(O)cc1O,0,1,-6,-21*
Cc1ccc(Cn2nnc3c(=O)n(CC(=O)OCc4ccccc4)cnc32)cc1,-2,-19,-9,-1
COc1cc2c(cc1[N+](=O)[O-])-c1ccccc1C2,-1,0,-3,nt
COCc1cc(C)nc(SCC(=O)Oc2ccccc2)c1C#N,0,6,-2,-7
CCCOc1ccc(/C(O)=C2/C(=O)C(=O)N(CCCn3ccnc3)C2c2ccco2)cc1 (stereo not drawn),nt,-2,-3,nt
C[C@H](CO)N1C[C@H](C)[C@@H](CN(C)C(=O)c2ccccc2F)Oc2ncc(-c3ccccc3)cc2C1=O,-3,1,nt,-4
O=C(/C=C/c1ccccc1)N(Cc1ccc(Cl)cc1)C1CCS(=O)(=O)C1 (stereo not drawn),1,1,-4,-22*
CS/C(=N\S(=O)(=O)c1cccs1)Nc1ccc(Cl)cc1,nt,nt,-3,-30*
CCOC(=O)c1sc(N2C(=O)C(O)=C(C(=O)c3ccco3)C2c2ccc([N+](=O)[O-])cc2)nc1C (stereo not drawn),4,-2,-3,-18*
O=C(Cc1ccccn1)NCC[C@H]1CC[C@H](NC(=O)Nc2ccc(C(F)(F)F)cc2)[C@H](CO)O1,22*,-2,nt,1
COc1ccc(C#Cc2cccc(-c3nc(C(=O)N[C@@H]4CCN(Cc5ccccc5)C4)cc4c3[C@H](CCO)N(S(=O)C(C)(C)C)C4)c2)cc1OC (stereo partly drawn),-1,nt,nt,nt
Cc1noc(C)c1S(=O)(=O)N(C)C[C@@H]1Oc2ccc(NC(=O)Cc3ccccc3)cc2CC(=O)N([C@@H](C)CO)C[C@H]1C,-4,-1,nt,-2
NCCCCc1ccc2ccc3cccc4ccc1c2c34,1,1,-7,-19*
O=C(NC1CCN(C(=O)N2c3ccccc3Sc3ccccc32)CC1)c1ccccc1F,-2,1,-7,-20*
CCCNC(=O)N1C[C@@H]2[C@H](c3ccccc31)[C@H](CO)N2Cc1ccc(OC)cc1,8.2*,101*,nt,5
SMILES,CFTR F508del cor,Cneo AK release,CaV13 FRET inh,rRNA inh HTS
CCn1ncc(Br)c1C(=O)Nc1cccc(F)c1,0,nt,10,-2
O=C(/C=C/Nc1ccccc1C(F)(F)F)c1ccco1,-1,5,-6,-22*
Cc1cccn2c(=O)c3cc(C(=O)NCCN4CCOCC4)c(=N)n(CCc4ccccc4)c3nc12,nt,3,34*,nt
CC1=NN(c2ccccc2)C(=O)C1N=Nc1ccccc1 (stereo not drawn),-2,nt,-5,-1
CCN(CC)c1ccc(/C=N/NS(=O)(=O)c2cccc([N+](=O)[O-])c2)cc1,nt,4,-5,nt
COC(=O)c1ccc(-n2c(C)ccc2-c2ccccc2)cc1,-1,-3,-8,-22*
CCC(=O)N1N=C(c2c(O)n(C)c(=O)n(C)c2=O)CC1c1ccccc1 (stereo not drawn),5,1,1,-46*
N=c1oc2ccccc2cc1C(=O)Nc1ccccc1,0,-1,-19,8
O=C1O[C@@H](c2ccccc2)[C@@H](c2ccccc2)N2[C@@H](c3ccc(O)cc3)[C@]3(C(=O)Nc4ccc(C#CC5=CCCCC5)cc43)[C@@H](C(=O)O)[C@H]12,-4,-10,nt,nt
Fc1ccc(NC(=S)Nc2cc(-c3ccccc3)[nH]n2)cc1Cl,1,1,-4,-54*
N[C@@H](Cc1ccc(O)c(O)c1)C(=O)O,2,-1,-6,nt
CNC[C@H]1OCCCC[C@H](C)Oc2ccc(NC(=O)CCCN(C)C)cc2C(=O)N([C@H](C)CO)C[C@@H]1C,-2,107*!,-6,5
OC[C@H]1[C@@H](c2ccc(C3=CCCC3)cc2)[C@H]2CN(CCC(F)(F)F)CCCCN21,-1,39,nt,nt
CC(C)[C@@H]1COCc2cn(nn2)CC[C@@H](Cc2ccc(Cl)cc2)C(=O)N1,nt,nt,nt,-1
CCNC(=O)c1cc2c(=O)n3cccc(C)c3nc2n(CCc2ccccc2)c1=N,nt,4,nt,nt
Cc1ccc(S(=O)(=O)Nc2ccc3c(c2)C(=O)N([C@H](C)CO)C[C@H](C)[C@@H](CN(C)Cc2ccccc2)O3)cc1,0,100*!,-11,-3
Cc1ccc(S(=O)(=O)NCc2cn3c(C)csc3n2)cc1,nt,nt,-5,nt
Cc1noc(C)c1S(=O)(=O)N(C)C[C@H]1Oc2ccc(NC(=O)Nc3ccc4c(c3)OCO4)cc2C(=O)N([C@H](C)CO)C[C@@H]1C,nt,nt,nt,-3
CC(C)NC(=O)N(C)C[C@H]1Oc2ccccc2CC(=O)N(C)C[C@@H]1C,nt,nt,nt,-5
COc1ccc(S(=O)(=O)N2CCCCC2)cc1NC(=O)c1cccnc1SC,3,nt,5,5

# Compound activity from PubChem.
